Results reported in ChEMBL document CHEMBL3046222, “Insecticidal activity of penitrems, including penitrem G, a new member of the family isolated from Penicillium crustosum” (2003).

Tests used:
Assay type in all cases: functional
Oncopeltus fasciatus [1] = assay: Insecticidal activity against third-instar nymph stage of Oncopeltus fasciatus assessed as nymph survival to reach adult instar stage at 20 to 500 ug/cm2 after 72 hr relative to control
Outline: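 Insects were colony-reared at 27 ± 1 °C, 50-60% RH and 16 h/8 h photoperiod. After 72 h of exposure, surviving nymphs were moved to a 500 cm3 glass flask and held under standard conditions to follow development to the adult stage. Acetone-treated controls were run in parallel.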

Ceratitis capitata [2] = assay: Insecticidal activity against adult Ceratitis capitata assessed as fecundity reduction at 10 ug/fly measured every 2 days for 10 days relative to control; parameters: scale not given: the % may be the effect or the level left
Outline: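 Flies were anaesthetised on ice and dosed topically on the abdomen with 1 µL of acetone solution; controls received acetone alone. Eggs laid over 24 h were collected and counted every 2 days through the 10-day period. Female deaths were logged to give eggs/female/day, accumulated over 10 days. Six independent experiments, reported as means ± SE.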

Oncopeltus fasciatus [3] = assay: Insecticidal activity against third-instar nymph stage of Oncopeltus fasciatus assessed as mortality at 20 ug/cm2 after 72 hr relative to control
Outline: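 Nymphs were reared on sunflower seeds at 27 ± 1 °C, 50-60% RH and 16 h/8 h light/dark. Acute toxicity was scored as dead insects after 72 h of exposure. Controls received the same amount of acetone. Run in triplicate; values are means ± SE with significance at […].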

Ceratitis capitata [4] = assay: Insecticidal activity against adult Ceratitis capitata assessed as eclosion rate at 10 ug/fly measured on 4 to 10 days relative to control
Ceratitis capitata [5] = assay: Insecticidal activity against adult Ceratitis capitata assessed as mortality at 10 ug/fly measured every 24 hr for 10 days relative to control
Outline: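 Adults 2-3 days old (5 males, 5 females per group) were anaesthetised on ice and dosed topically on the ventral abdomen with 1 µL of acetone dilution. Controls received 1 µL of acetone. Flies were held at 27 ± 1 °C, 50-60% RH and 16 h/8 h light/dark, with diet and water ad libitum. Mortality was scored every 24 h for 10 days. The assay was run on six occasions.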

Ceratitis capitata [6] = assay: Insecticidal activity against adult Ceratitis capitata assessed as fertility reduction at 10 ug/fly measured on 6 to 10 days relative to control; parameters: scale not given: the % may be the effect or the level left
Outline: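 Flies were dosed topically with 1 µL of acetone solution after ice anaesthesia; controls received acetone. On days 6 and 10 after treatment, 30 eggs per experiment were picked at random and placed on plates coated with 0.03% agar. Plates were kept at 27 ± 2 °C, 50-60% RH and 16 h/8 h light/dark, and emerged larvae were counted 5 days after collection.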

| SMILES | Survival (Oncopeltus fasciatus [1]) [%] | Activity (Ceratitis capitata [2]) [%] | mortality at 20 µg/cm2 (Oncopeltus fasciatus [3]) [%] | Activity (Ceratitis capitata [4]) [%] | mortality (Ceratitis capitata [5]) [%] | Activity (Ceratitis capitata [6]) [%] |
| --- | --- | --- | --- | --- | --- | --- |
| C=C(C)[C@H]1O[C@H]2CC[C@@]3(C)[C@@](O)(CC[C@H]4[C@@H]5OC(C)(C)[C@H]6C[C@@H]7C(=C)Cc8c(Cl)cc9[nH]c(c5c9c8[C@@]76O)[C@@]43C)[C@@]23O[C@H]3[C@H]1O [PENITREM A] | 0 | 78.4 | 31.1 | 0 | 59.7 | 100 |
| C=C1Cc2ccc3[nH]c4c5c3c2[C@H]2[C@@H]1C[C@@H]2C(C)(C)O[C@H]5[C@@H]1CC[C@@]2(O)[C@@]35O[C@@H]3[C@@H](O)[C@@H](C(=C)C)O[C@H]5CC[C@]2(C)[C@@]41C [PENITREM B] | 14.3 | 88 | 6.6 | 0 | 50 | 100 |
| C=C1Cc2c(Cl)cc3[nH]c4c5c3c2[C@H]2[C@@H]1C[C@@H]2C(C)(C)O[C@H]5[C@@H]1CC[C@@]2(O)C3=C[C@@H](O)[C@@H](C(=C)C)O[C@H]3CC[C@]2(C)[C@@]41C [PENITREM C] | 29.5 | 94.9 | 24.4 | 0 | 73.3 | 100 |
| C=C1Cc2ccc3[nH]c4c5c3c2[C@H]2[C@@H]1C[C@H]2C(C)(C)O[C@H]5[C@@H]1CC[C@@]2(O)C3=C[C@@H](O)[C@@H](C(=C)C)O[C@H]3CC[C@]2(C)[C@@]41C [PENITREM D] | 58.3 | 77.1 | 11.1 | 42.8 | 41.7 | 52.5 |
| C=C1Cc2c(Cl)cc3[nH]c4c5c3c2[C@H]2[C@@H]1C[C@@H]2C(C)(C)O[C@H]5[C@@H]1CC[C@@]2(O)[C@@]35O[C@@H]3[C@@H](O)[C@@H](C(=C)C)O[C@H]5CC[C@]2(C)[C@@]41C [PENITREM F] | 9.5 | 100 | 20.3 | 0 | 66.6 | 100 |
| C=C1Cc2ccc3[nH]c4c5c3c2[C@H]2[C@@H]1C[C@H]2C(C)(C)O[C@H]5[C@]1(O)CC[C@@]2(O)C3=C[C@@H](O)[C@@H](C(=C)C)O[C@H]3CC[C@]2(C)[C@@]41C [PENITREM G] | 100 | 7.2 | 0 | 88.5 | 0 | 3.8 |
